These results are taken from PMC7339641 (Molecular imaging and biology, 2018).

The test system of data set [1] is MDA-MB-453 cells. Briefly: Fluorescent microscopy of peptide binding, MDA-MB-453. The following applies: fixed cells, peptide 250 nM, 1 h room temperature, neutravidin-AlexaFluor488. The format is cell-based, human. A digest of the protocol:
(§1)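 Cells fixed in 10 % formalin and dried onto slides overnight. Rehydrated in TBS, then blocked with 2 % BSA in TBS for 1 h. Biotinylated test peptide at 250 nM in 0.1 % TBST for 1 h at room temperature, then 3× washes with 0.1 % TBST. Neutravidin-AlexaFluor488 for 1 h at room temperature. Mounted in DAPI-containing medium and imaged on an inverted microscope.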

The subject of data set [2] is HCC-1954 cells. Briefly: Fluorescent microscopy of peptide binding, HCC-1954. The following applies: fixed cells, peptide 250 nM, 1 h room temperature, neutravidin-AlexaFluor488. The format is cell-based. In short, it runs like this:
as §1

Data set [3] deals with HER3. The following applies: human, in vivo; cited from earlier work.

For the compound `CC(C)C[C@@H]1NC(=O)[C@@H](NC(=O)CNC(=O)CNC(=O)CNC(=O)CCCC[C@@H]2SC[C@@H]3NC(=O)N[C@@H]32)CSSC[C@@H](C(=O)O)NC(=O)[C@H](CO)NC(=O)[C@H](CCCNC(=N)N)NC(=O)[C@H](Cc2ccccc2)NC(=O)[C@H](CCCCN)NC(=O)[C@H]([C@@H](C)O)NC(=O)[C@@H]2CCCN2C1=O` [biotinylated-HER3P1], the “binding by fluorescent microscopy, MDA-MB-453” value in data set [1] is reported as “high binding”. In addition, in data set [2], the “binding by fluorescent microscopy, HCC-1954” value is given as “almost no visualization”.
“^64Cu-labeled DOTA-conjugated patritumab: 64Cu-labeled DOTA conjugate of the anti-HER3 antibody patritumab”: the “specific accumulation measured by tumor-to-blood ratio” value in data set [3] is “approximately 1”.
